Assay results as given in ChEMBL document CHEMBL1141440, “Sesquiterpene lactones from the roots of Ferula varia and their cytotoxic activity” (J Nat Prod, 2007).
Converted amounts (≈) assume the structure as drawn.

Columns and labels:
KB = test: Cytotoxicity against human KB cells; assay type: functional, cell-based
Outline: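 KB human epidermoid carcinoma cells were grown in DMEM with 10% FBS at 37 °C under humidified 5% CO2. Cytotoxicity was given as IC50 in µg/mL.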

[1] = Cytotoxicity against multidrug-resistant human KB-C2 cells; assay type: functional, cell-based
Outline: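 KB-C2, a multidrug-resistant KB subline, was maintained in DMEM with 10% FBS and 5 µM colchicine at 37 °C under humidified 5% CO2. Cytotoxicity was reported as IC50 in µg/mL.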

[2] = Cytotoxicity against multidrug-resistant human KB-C2 cells in presence of 2.5 uM colchicine; assay type: functional, cell-based
Outline: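 KB-C2 cells were kept in DMEM with 10% FBS and 5 µM colchicine, then tested for cytotoxicity with 2.5 µM colchicine added during exposure to samples. IC50 was given in µg/mL.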

K562 = test: Cytotoxicity against multidrug-resistant human K562 cells; assay type: functional, cell-based; conditions: in the assay text read “human K562 cells” for “multidrug-resistant human K562 cells”
Outline: (§1)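 K562/Adr cells, a doxorubicin-resistant leukemia line, were grown in RPMI1640 with 10% FBS and 0.5 µM doxorubicin at 37 °C under humidified 5% CO2. Cytotoxicity was expressed as IC50 in µg/mL.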

[3] = Cytotoxicity against doxorubicin-resistant human K562/Adr cells; assay type: functional, cell-based; outline: as §1
MCF7 = test: Cytotoxicity against human MCF7 cells; assay type: functional, cell-based
Outline: (§2)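 MCF7 breast and COLO205 colon carcinoma cells were cultured in RPMI1640 with 10% FBS at 37 °C in humidified 5% CO2-95% air. Cytotoxicity was read as IC50 in µg/mL.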

COLO 205 = test: Cytotoxicity against human COLO205 cells; assay type: functional, cell-based; outline: as §2
[4] = biological target: ATP-dependent translocase ABCB1 (Homo sapiens, UniProt P08183); test: Effect on P-glycoprotein expressed in KB-C2 cells assessed as increase in accumulation of rhodamine 123 at 50 uM; assay type: cell-based; conditions: kb-c2, 50 µM
Outline: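 For P-gp substrate accumulation, KB-C2 cells were incubated 2 h with 20 µM rhodamine 123 plus sample, then washed and lysed in 0.1% Triton X-100 in PBS. Retained fluorescence was measured and accumulation expressed as a percentage increase.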

ATP-dependent translocase ABCB1, sequence (P08183 whole entry): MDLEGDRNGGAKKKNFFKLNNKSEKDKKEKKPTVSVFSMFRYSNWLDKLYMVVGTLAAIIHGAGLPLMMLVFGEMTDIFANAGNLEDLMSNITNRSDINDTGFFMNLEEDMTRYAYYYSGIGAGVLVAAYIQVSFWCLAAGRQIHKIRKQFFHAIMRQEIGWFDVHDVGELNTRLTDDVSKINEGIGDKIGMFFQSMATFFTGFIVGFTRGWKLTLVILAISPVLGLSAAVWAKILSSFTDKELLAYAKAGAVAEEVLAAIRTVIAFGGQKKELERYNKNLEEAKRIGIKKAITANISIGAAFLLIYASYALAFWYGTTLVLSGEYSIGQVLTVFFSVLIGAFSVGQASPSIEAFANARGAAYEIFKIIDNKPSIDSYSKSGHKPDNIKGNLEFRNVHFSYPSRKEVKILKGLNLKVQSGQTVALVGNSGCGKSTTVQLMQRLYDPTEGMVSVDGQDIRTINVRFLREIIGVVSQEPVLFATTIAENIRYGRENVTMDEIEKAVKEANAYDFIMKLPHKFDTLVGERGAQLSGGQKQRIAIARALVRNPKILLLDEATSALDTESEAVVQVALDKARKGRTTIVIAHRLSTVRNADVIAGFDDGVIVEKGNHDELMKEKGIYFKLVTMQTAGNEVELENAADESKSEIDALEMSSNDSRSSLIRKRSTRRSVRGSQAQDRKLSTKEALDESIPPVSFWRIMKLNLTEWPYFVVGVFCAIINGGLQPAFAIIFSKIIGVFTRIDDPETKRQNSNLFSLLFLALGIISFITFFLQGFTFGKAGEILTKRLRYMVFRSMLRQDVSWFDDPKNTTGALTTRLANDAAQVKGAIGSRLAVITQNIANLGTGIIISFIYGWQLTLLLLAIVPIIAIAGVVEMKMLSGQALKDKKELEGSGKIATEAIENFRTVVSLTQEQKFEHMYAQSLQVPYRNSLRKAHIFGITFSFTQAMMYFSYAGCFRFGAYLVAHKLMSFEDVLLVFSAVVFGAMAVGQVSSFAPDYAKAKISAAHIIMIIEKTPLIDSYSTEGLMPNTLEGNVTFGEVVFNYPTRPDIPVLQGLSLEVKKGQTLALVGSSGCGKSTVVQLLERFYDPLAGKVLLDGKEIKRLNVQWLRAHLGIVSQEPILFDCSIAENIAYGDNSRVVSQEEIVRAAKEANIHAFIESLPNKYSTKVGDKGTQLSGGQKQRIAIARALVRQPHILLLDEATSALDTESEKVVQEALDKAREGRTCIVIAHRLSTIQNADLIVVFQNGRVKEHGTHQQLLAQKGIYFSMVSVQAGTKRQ

Compound | IC50 (KB) [µg/mL] | IC50 [1] [µg/mL] | IC50 [2] [µg/mL] | IC50 (K562) [µg/mL] | IC50 [3] [µg/mL] | IC50 (MCF7) [µg/mL] | IC50 (COLO 205) [µg/mL] | Activity [4] [%]
C=C1C(=O)O[C@@H]2[C@H]1CC[C@]1(C)[C@H](OC(=O)/C(C)=C/C)C=CC(=C)[C@@H]21 [DEHYDROOOPODIN] | 46.1 (≈ 140 µM) | 56.9 (≈ 173 µM) | 55.8 | 36.8 (≈ 112 µM) | > 100 | – | – | –
C=C1[C@@H](OC(=O)C(C)CC)C=C[C@@]2(C)CC[C@@H]3[C@@H](OC(=O)[C@@H]3C)[C@H]12 (some centres not stated) | > 100 | > 100 | – | > 100 | > 100 | > 100 | > 100 | –
C/C=C(\C)C(=O)O[C@H]1C[C@](C)(O)C2CC=C(C)[C@H]2[C@@H]2OC(=O)[C@H](C)[C@@H]21 (some centres not stated) | > 100 | > 100 | 25.4 | > 100 | > 100 | > 100 | > 100 | 114
C=C1C=C[C@@H](OC(=O)/C(C)=C/C)[C@@]2(C)CC[C@@H]3[C@@H](OC(=O)[C@@H]3C)[C@H]12 [OOPODIN] | 34.7 (≈ 105 µM) | 24.7 (≈ 74.8 µM) | 13.8 | 35.1 (≈ 106 µM) | 25.4 (≈ 76.9 µM) | – | – | –
C=C1C=C[C@@H](OC(=O)/C(C)=C/C)[C@@]2(C)CC[C@@H]3[C@@H](OC(=O)[C@]3(C)O)[C@H]12 | > 100 | > 100 | – | > 100 | > 100 | > 100 | > 100 | –
COc1cccc2c1C(=O)c1c(O)c3c(c(O)c1C2=O)C[C@@](O)(C(=O)CO)C[C@@H]3O[C@H]1C[C@H](N)[C@H](O)[C@H](C)O1 [DOXORUBICIN] | 0.22 (≈ 0.405 µM) | > 100 | – | 0.45 (≈ 0.828 µM) | 15.3 (≈ 28.1 µM) | – | – | –
C=C1[C@H]2O[C@H]2[C@@H](OC(=O)/C(C)=C/C)[C@@]2(C)CC[C@@H]3[C@@H](OC(=O)[C@@]3(O)COC(=O)/C(C)=C\C)[C@H]12 | 91.4 (≈ 198 µM) | 98 (≈ 213 µM) | 48.3 | > 100 | > 100 | > 100 | > 100 | 169
